ChEMBL document CHEMBL4325919, “3,5-Disubstituted-indole-7-carboxamides as IKKβ Inhibitors: Optimization of Oral Activity via the C3 Substituent” (ACS Med Chem Lett, 2018)
Values after ≈ are worked out from the molar mass of the structure shown.

Key:
[1] = target: T1, Inhibitor of nuclear factor kappa-B kinase subunit beta (Homo sapiens, UniProt O14920); test: Inhibition of recombinant human C-terminal GST-tagged IKKbeta (1 to 737 residues) expressed in baculovirus expression system using GST-IkBalpha substrate measured after 30 mins by TR-FRET assay
T1 sequence (O14920 whole entry): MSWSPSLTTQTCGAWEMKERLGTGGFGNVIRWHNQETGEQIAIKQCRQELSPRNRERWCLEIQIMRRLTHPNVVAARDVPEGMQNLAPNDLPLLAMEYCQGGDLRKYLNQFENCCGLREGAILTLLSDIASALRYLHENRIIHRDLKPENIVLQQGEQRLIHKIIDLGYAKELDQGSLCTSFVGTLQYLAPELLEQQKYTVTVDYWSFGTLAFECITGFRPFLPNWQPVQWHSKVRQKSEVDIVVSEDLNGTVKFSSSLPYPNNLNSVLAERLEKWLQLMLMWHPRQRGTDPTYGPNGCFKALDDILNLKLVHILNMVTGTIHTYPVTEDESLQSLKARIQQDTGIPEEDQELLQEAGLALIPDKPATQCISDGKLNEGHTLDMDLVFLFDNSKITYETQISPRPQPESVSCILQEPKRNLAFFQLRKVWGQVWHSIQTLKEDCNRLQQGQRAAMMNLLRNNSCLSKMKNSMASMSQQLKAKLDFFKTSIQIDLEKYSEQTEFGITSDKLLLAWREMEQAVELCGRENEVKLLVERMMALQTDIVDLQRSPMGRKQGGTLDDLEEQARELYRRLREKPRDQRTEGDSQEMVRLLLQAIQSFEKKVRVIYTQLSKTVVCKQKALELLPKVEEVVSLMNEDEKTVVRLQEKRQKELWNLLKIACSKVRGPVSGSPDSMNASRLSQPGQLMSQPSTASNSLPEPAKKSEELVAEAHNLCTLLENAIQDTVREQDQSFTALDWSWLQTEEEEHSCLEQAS
In short: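 IKK pIC50 values are the mean of more than 2 determinations unless noted otherwise. Compounds were tested as racemic mixtures.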

[2] = Permeability of the compound by PAMPA; format: ADME; settings: read-out: permeability
[3] = Kinetic aqueous solubility of the compound by UV-HPLC analysis; format: physicochemical; settings: buffer; read-out: Kinetic_solubility
[4] = Volume of distribution at steady state in Sprague-Dawley rat at 2 mg/kg, po or 1 mg/kg, iv; format: ADME, organism-based; settings: in vivo, read-out: Vdss
In short: (§1)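 Male Sprague Dawley rats, n=2 (n=3 for one compound). The i.v. leg used 5% DMSO with 20% Cavitron and the oral leg 5% DMSO with 6% Cavitron. Oral doses were 2 mg/kg, or 2.1 mg/kg where stated. The i.v. dose was 1 mg/kg. Clearance is plasma clearance.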

[5] = Oral bioavailability in Sprague-Dawley rat at 2 mg/kg; format: ADME, organism-based; settings: in vivo; in short: as §1
[6] = Kinetic aqueous solubility of the compound by chemiluminescent nitrogen detection assay; format: physicochemical; settings: buffer; read-out: Kinetic_solubility
[7] = Plasma clearance in Beagle dog at 2.03 mg/kg, po or 1.11 mg/kg, iv; format: ADME, organism-based, Canis lupus familiaris
In short: (§2)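 Male Beagle dogs, n=3. Vehicles were 5% DMSO with 20% Cavitron for i.v. dosing at 1.11 mg/kg and 5% DMSO with 6% Cavitron for oral dosing at 2.03 mg/kg. Derived values were plasma clearance, steady-state volume of distribution, half-life and oral bioavailability.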

[8] = system: Canis familiaris; test: Anti-inflammatory activity in inhaled LPS-induced Beagle dog lung neutrophilia model assessed as inhibition of LPS-induced increase in neutrophils in bronchoalveolar lavage administered orally 30 mins prior to LPS instillation and measured after […] by diff quick staining based hemocytometric method; format: functional; settings: Canis lupus familiaris, po
[9] = system: Rattus norvegicus; test: Anti-inflammatory activity in LPS-induced Lewis rat inflammation model assessed as inhibition of LPS-induced TNFalpha secretion in blood administered orally 30 mins prior to LPS challenge and measured after 2 hrs by ELISA; format: functional; settings: po
[10] = Volume of distribution at steady state in Beagle dog at 2.03 mg/kg, po or 1.11 mg/kg, iv; format: ADME, organism-based, Canis lupus familiaris; settings: in vivo, read-out: Vdss; in short: as §2
[11] = AUC in Beagle dog at 2.03 mg/kg, po; format: ADME, organism-based, Canis lupus familiaris; settings: in vivo; in short: as §2
[12] = AUC in Sprague-Dawley rat at 2 mg/kg, po; format: ADME, organism-based; settings: in vivo; in short: as §1
[13] = Half life in Beagle dog at 2.03 mg/kg, po or 1.11 mg/kg, iv; format: ADME, organism-based, Canis lupus familiaris; settings: in vivo; in short: as §2
[14] = Half life in Sprague-Dawley rat at 2 mg/kg, po or 1 mg/kg, iv; format: ADME, organism-based; settings: in vivo; in short: as §1
[15] = target: T1, Inhibitor of nuclear factor kappa-B kinase subunit beta; test: Inhibition of IKKbeta in human CD14-positive monocytes assessed as reduction in LPS-stimulated TNFalpha secretion preincubated for 30 mins followed by LPS stimulation and measured after 24 hrs by Alpha screen assay; format: cell-based
[16] = Plasma clearance in Sprague-Dawley rat at 2 mg/kg, po or 1 mg/kg, iv; format: ADME, organism-based; in short: as §1
[17] = Oral bioavailability in Beagle dog at 2.03 mg/kg; format: ADME, organism-based, Canis lupus familiaris; settings: in vivo; in short: as §2

SMILES: NC(=O)c1cc(-c2ccccc2)cc2c(C3CCC(=O)CC3)c[nH]c12
- IC50 [1]: 501 nM

SMILES: NC(=O)c1cc(-c2ccccc2)cc2c(C3CCN(S(=O)(=O)CCCN4CCCCCC4)CC3)c[nH]c12
- IC50 [1]: 6.31 nM
- Papp [2]: 29 ×10⁻⁶ cm/s
- solubility kinetic [3]: 93 µM (≈ 48.6 µg/mL)

SMILES: NC(=O)c1cc(-c2ccccc2)cc2c(C3CCCC(=O)C3)c[nH]c12 (stereo not given)
- IC50 [1]: 79.4 nM

SMILES: CS(=O)(=O)CCc1c[nH]c2c(C(N)=O)cc(-c3ccccc3)cc12
- IC50 [1]: 63.1 nM

SMILES: CC1(C)C[C@H](c2c[nH]c3c(C(N)=O)cc(-c4ccc(F)cc4)cc23)CCS1(=O)=O
- Vd [4]: 4.7 L/kg
- bioavailability [5]: 94.1%
- solubility kinetic [6]: 32 µM (≈ 13.3 µg/mL)
- clearance [7]: 1.86 mL/min/kg
- ED50 [8]: 1.8 µmol/kg
- ED50 [9]: 21.7 µmol/kg
- IC50 [1]: 7.94 nM
- Papp [2]: 28.3 ×10⁻⁶ cm/s
- Vd [10]: 2.87 L/kg
- AUC [11]: 8200 ng·h/mL
- AUC [12]: 1960 ng·h/mL
- half-life [13]: 20.9 h
- half-life [14]: 4.5 h
- IC50 [15]: 130 nM
- clearance [16]: 13.2 mL/min/kg
- bioavailability [17]: 65.3%

SMILES: NC(=O)c1cc(-c2ccccc2)cc2c([C@H]3C[C@H]4CC[C@@H](C3)S4(=O)=O)c[nH]c12
- IC50 [1]: 39.8 nM

SMILES: NC(=O)c1cc(-c2ccccc2)cc2c(C3CCN(S(=O)(=O)CCN4CCOCC4)CC3)c[nH]c12
- IC50 [1]: 7.94 nM
- Papp [2]: 31 ×10⁻⁶ cm/s
- solubility kinetic [3]: 41 µM (≈ 20.4 µg/mL)

SMILES: CC1(C)CC(=O)NC1c1c[nH]c2c(C(N)=O)cc(-c3ccccc3)cc12 (stereo not given)
- IC50 [1]: 200 nM

SMILES: NC(=O)c1cc(-c2ccc(F)cc2)cc2c(C3CCS(=O)(=O)CC3)c[nH]c12
- Vd [4]: 3.7 L/kg
- bioavailability [5]: 47.4%
- IC50 [1]: 12.6 nM
- Papp [2]: 28 ×10⁻⁶ cm/s
- AUC [12]: 1270 ng·h/mL
- half-life [14]: 2.2 h
- IC50 [15]: 50 to 810 nM
- clearance [16]: 23.5 mL/min/kg

SMILES: NC(=O)c1cc(-c2ccccc2)cc2c(C3CCN(S(=O)(=O)CCCNC4CCCC4)CC3)c[nH]c12
- IC50 [1]: 20 nM
- Papp [2]: 14 ×10⁻⁶ cm/s
- solubility kinetic [3]: 85 µM (≈ 43.2 µg/mL)

SMILES: CC1(C)CC(c2c[nH]c3c(C(N)=O)cc(-c4ccccc4)cc23)CCS1(=O)=O (stereo not given)
- Vd [4]: 7.2 L/kg
- bioavailability [5]: 115%
- solubility kinetic [6]: 39 µM (≈ 15.5 µg/mL)
- IC50 [1]: 7.94 nM
- Papp [2]: 33 ×10⁻⁶ cm/s
- AUC [12]: 1430 ng·h/mL
- half-life [14]: 2.34 h
- IC50 [15]: 110 nM
- clearance [16]: 51.1 mL/min/kg

SMILES: NC(=O)c1cc(-c2ccccc2)cc2c(C3CCS(=O)(=O)C3)c[nH]c12 (stereo not given)
- IC50 [1]: 100 nM

SMILES: NC(=O)c1cc(-c2ccccc2)cc2c(C3CCCS(=O)(=O)C3)c[nH]c12 (stereo not given)
- IC50 [1]: 158 nM

SMILES: NC(=O)c1cc(-c2ccccc2)cc2c(C3CCC(=O)N3)c[nH]c12 (stereo not given)
- IC50 [1]: 39.8 nM
